Experimental data from different studies.
Lines come from different studies, so protocols differ.
Organism: Plasmodium falciparum
Observed: parasite growth

CO[C@H]1C[C@@H](C[C@H](C)[C@H]2CC(=O)[C@@H](C)/C=C(\C)[C@H](O)[C@H](OC)C(=O)[C@@H](C)C[C@@H](C)/C=C/C=C/C=C(\C)[C@H](OC)C[C@H]3CC[C@H](C)[C@](O)(O3)C(=O)C(=O)N3CCCC[C@@H]3C(=O)O2)CC[C@@H]1OCCO (racemic) — IC50 (SYBR Green; blood stage): 1250 nM
NCCCNc1nc2cc(Br)ccc2n1Cc1ccccc1 — IC50 (NF54; blood stage): 382 nM
O=C1C(O)=C([C@H]2CC[C@H](c3ccc(Cl)cc3)CC2)C(=O)c2ccccc21 — IC50 (3D7; 72 h, blood stage): 0.4 nM
CCCCCCCc1c(O)cc(CC=C(C)C)c(O)c1C=O — IC50 (W2; 72 h, drug-resistant strain, blood stage): 2.7 µg/mL
c1ccc(Cn2c(N3CCNCC3)nc3cc(-c4ccncc4)ccc32)cc1 — IC50 (NF54; blood stage): 1660 nM
C[C@@]12CCC[C@]3(C)C4=CC(=O)OCC4=C[C@@H](OC1=O)C23 (some centres unmarked) — IC50 (W2; 72 h, drug-resistant strain, blood stage): 0.2 µg/mL
CN1CCN(C2CCN(c3nccc4[nH]c(-c5ccc(F)c(C(F)(F)F)c5)nc34)CC2)CC1 — IC50 (NF54; blood stage): < 100 nM
Clc1ccc2c(nc(N3CCNCC3)n2Cc2ccccc2)c1-c1ccccc1 — IC50 (NF54; blood stage): 3650 nM
COc1cccc2c(-c3ccc4c(c3O)[C@@H](C)N[C@H](C)C4)c(C)cc(OC)c12 — IC50 (SYBR Green; NF54; blood stage): 1330 nM
CCN(CC)CCCC(C)Nc1ccnc2cc(Cl)ccc12 (centres unmarked) — IC50 (LDH): 206 nM
Cc1cc(NC(=O)Nc2ccc3c(c2)OC(F)(F)O3)cc(C(F)(F)F)n1 — IC50 (NF54; blood stage): 290 nM
Clc1ccc2c(nc(N3CCNCC3)n2Cc2ccccc2)c1Cl — IC50 (NF54; blood stage): 55 nM
COc1ccccc1-c1ccccc1C(=O)Nc1c(C)cccc1C(=O)O — IC50 (resazurin; NF54; 48 h, gametocyte): > 10000 nM
CCN(CC)CCCC(C)Nc1ccnc2cc(Cl)ccc12 (centres unmarked) — IC50 (D6; blood stage): 0.016 µg/mL
COc1ccc2[nH]c(-c3ccc(Cc4ccc(OC(F)(F)F)cc4)cc3)c(C)c(=O)c2c1 — IC50 (3D7; blood stage): > 350 nM
C[C@@H]1CC[C@H]2[C@@H](C)C(=O)O[C@@H]3O[C@@]4(C)CC[C@@H]1[C@]32OO4 — IC50 (W2; drug-resistant strain, blood stage): 0.009 µg/mL
Clc1ccc2c(c1)nc(NCCNCc1ccccc1)n2Cc1ccccc1 — IC50 (NF54; blood stage): 86 nM
O=C(O)/C=C/C=C/c1cccc(Oc2cc(Cl)cc(Cl)c2)c1 — IC50 (SYBR Green; blood stage): 54200 nM
COC1=CC(c2ccc[nH]2)=NC1=Cc1ccc(CCCCCCCCCCO)[nH]1 — IC50 (D6; blood stage): 108 nM
CN1CCN(C2CCN(c3nccc4[nH]c(-c5cc(F)cc(F)c5)nc34)CC2)CC1 — IC50 (NF54; blood stage): < 100 nM
Cc1ccc2c(c1C)NC(=O)[C@]21NN=C(c2ccccc2)S1 — IC50 (SYBR Green; blood stage): 960 nM
CCCCCCCCCCCCCC(O)CC(O)CO (centres unmarked) — IC50 (D6; blood stage): 28.2 µg/mL
NCCN(C(=O)c1ccc(Cl)cc1Cl)c1ccc(OCc2ccc(Cl)cc2)cc1 — IC50 (SYBR Green; blood stage): 2810 nM
CCN(CC)CCCC(C)Nc1ccnc2cc(Cl)ccc12 (centres unmarked) — IC50 (D10; 72 h): 20 nM
O=C(Nc1ccccc1-c1nc2c(C(=O)O)cccc2o1)c1ccccc1 — IC50 (SYBR Green; blood stage): 75800 nM
NC1CCN(c2nc3cc(Cl)ccc3n2Cc2ccccc2)CC1 — IC50 (NF54; blood stage): 22 nM
CCN(CC)CCCC(C)Nc1ccnc2cc(Cl)ccc12 (centres unmarked) — IC50 (3D7; 96 h, blood stage): 3 nM
C[C@H]1[C@@H](O)O[C@@H]2O[C@@]3(C)CC[C@H]4[C@H](C)CC[C@@H]1[C@@]24OO3 — IC50 (3D7; 72 h, blood stage): 5.8 nM
N=C(N)NCCCCC(=O)Nc1cc(C(F)(F)F)cc(NC(=O)c2cc(C(=O)Nc3cc(C(F)(F)F)cc(NC(=O)CCCCNC(=N)N)c3O[C@@H]3CCNC3)ncn2)c1O[C@@H]1CCNC1 — IC50 (SYBR Green; blood stage): 670 nM
O=C(Nc1c(F)cccc1C(=O)O)c1ccc(-c2ccccc2)cc1 — IC50 (NF54; 48 h, blood stage): > 10000 nM
C[C@@H]1CC[C@H]2[C@@H](C)C(=O)O[C@@H]3O[C@@]4(C)CC[C@@H]1[C@]32OO4 — IC50 (D6; 72 h, blood stage): 0.0047 µg/mL
NCCCCNc1nc2cc(Cl)ccc2n1Cc1ccccc1 — IC50 (NF54; blood stage): 1340 nM
Cc1ccc(-c2ccc3ncc4c(c3c2)n(-c2cccc(C(F)(F)F)c2)c(=O)n4C)cn1 — IC50 (resazurin; 3D7; gametocyte): < 100 nM
CC[C@@H](C)[C@H]1O[C@@H](c2c(O)c(-c3ccccc3)cn(O)c2=O)[C@H](C)C[C@@H]1C — IC50 (D6; 72 h, blood stage): 0.33 µg/mL
CC(C)Cn1c(=O)n(C)c(=O)c2c(-c3cncn3C)n(Cc3cccc4ccccc34)nc21 — IC50 (SYBR Green; blood stage): 4820 nM
O=C(Nc1cc(F)ccc1C(=O)O)c1ccc(-c2ccccc2)cc1 — IC50 (resazurin; NF54; 48 h, gametocyte): 105 nM
CCN(CC)CCCC(C)Nc1ccnc2cc(Cl)ccc12 (centres unmarked) — IC50 (NF54; blood stage): 8 nM
C[C@@]12CC[C@@H](O)[C@]3(C)C4=CC(=O)OCC4=C[C@@H](OC1=O)C23 (some centres unmarked) — IC50 (D6; 72 h, blood stage): 0.9 µg/mL
C[C@@H]1CC[C@H]2[C@@H](C)C(=O)O[C@@H]3O[C@@]4(C)CC[C@@H]1[C@]32OO4 — IC50 (D6; blood stage): 0.0085 µg/mL
C[C@@H](c1cc(Cl)cc(Cl)c1)N(C)c1ncc2c(N)nc(N)nc2n1 — IC50 (SYBR Green; blood stage): 8180 nM
O=C(Nc1ccc(F)cc1C(=O)O)c1ccc(-c2ccccc2)cc1 — IC50 (NF54; 48 h, blood stage): > 10000 nM
